NR2E3 ag-1 = agonists of human NR2E3 nuclear receptor; actives 0.35% (n = 360,000); AID 602229; Q9Y5X4; CHO-S Gal4-NCOR/VP16-NR2E3 two-hybrid, luciferase; inhibition of corepressor binding, % at 3.98 µM;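 active means inhibition above the mean of all tested compounds plus 3 SD, cut at about 70% in these data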;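 further: 0% = DMSO with NR2E3 transfected cells and 100% = cells lacking NR2E3 construct; higher means lower luciferase signal from less NR2E3 corepressor binding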
Target sequence (Q9Y5X4 whole entry, looked up, the tested form may be a part): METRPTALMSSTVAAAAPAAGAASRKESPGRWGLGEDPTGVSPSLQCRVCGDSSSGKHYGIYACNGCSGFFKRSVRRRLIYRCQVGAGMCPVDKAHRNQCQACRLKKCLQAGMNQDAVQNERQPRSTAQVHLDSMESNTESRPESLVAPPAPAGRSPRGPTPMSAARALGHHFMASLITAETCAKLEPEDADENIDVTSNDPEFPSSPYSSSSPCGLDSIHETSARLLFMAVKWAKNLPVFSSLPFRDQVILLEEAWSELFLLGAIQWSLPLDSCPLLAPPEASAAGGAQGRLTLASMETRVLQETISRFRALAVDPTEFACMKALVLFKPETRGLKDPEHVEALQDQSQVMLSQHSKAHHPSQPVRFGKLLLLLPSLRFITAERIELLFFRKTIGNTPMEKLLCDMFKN
NR2E3 ag-2 = NR2E3 (human) agonism; actives 0.12% (n = 320,000); GST-NR2E3/biotin-RetCOR TR-FRET, 1536-well; inhibition of corepressor binding, % at 4.78 µM; AID 2300; Q9Y5X4;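 active means percent inhibition above the cutoff of mean plus 3 SD of all tested compounds, set per screening campaign, cut at about 20% in these data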;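 further: 0% = DMSO wells and 100% = biotin wells as full block of FRET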
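System: GST-tagged NR2E3 plus biotinylated RetCOR corepressor; Buffer or medium: pH 7.5 Tris-based buffer; Probe or stimulus: RetCOR corepressor, biotinylated, 7 nM; Doses: compound at 4.8 µM, single dose; Schedule: 5 h incubation at 4 °C; Technique: time-resolved FRET; Evaluation: percent inhibition of TR-FRET ratio; Replication: one well per compound, singlicate testing.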
PP1 counter = counter-screen for PP5 inhibitors: inhibitors of human PP1-alpha | P62136 | purified PP1alpha, OMFP fluorescence | inhibition, % at 6.7 µM | actives 0.9% (n = 320,000);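 active means inhibition above the mean inhibition of all tested compounds plus 3 SD, computed separately for each screening campaign, cut at about 15% in these data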
PP5 primary = PP5 (human) phosphatase inhibition | purified PP5c, OMFP substrate fluorescence | inhibition, % at 6.7 µM | AID 1987 | actives 0.18% (n = 320,000);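 active means inhibition above the campaign's mean inhibition across all tested compounds plus 3 SD, cut at about 9.5% in these data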;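 further: 0% = DMSO only and 100% = 100 µM cantharidin control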
NR2E3 ag conf = confirmation of human NR2E3 agonists | shares compounds with NR2E3 ag-1 | CHO-S mammalian two-hybrid NR2E3-NCOR, luciferase luminescence | inhibition, % at 3.98 µM | actives 51% (n = 2,300);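 active means average inhibition above a cutoff equal to the mean inhibition of all tested compounds plus one SD, cut at about 70% in these data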;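 further: 0% = DMSO in NR2E3 cells and 100% = DMSO in cells lacking NR2E3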
VP16 counter = reduces GAL4-VP16 reporter signal in NR2E3 counterscreen | AID 624379 | actives 29% (n = 2,300) | CHO-S GAL4-VP16 luciferase reporter, luminescence | shares compounds with NR2E3 ag-1 | inhibition, % at 3.98 µM;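 active means mean inhibition above a cutoff equal to the average over all tested compounds plus one standard deviation, cut at about 70% in these data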;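 further: luciferase from a UAS reporter driven by GAL4-VP16 transactivation; 0% = DMSO with VP16-transfected cells and 100% = DMSO with cells lacking VP16; higher means less reporter light so more repression of VP16 activity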
Active calls of the source: *. In the library only some 1.3% were active in any assay of this set; here they are far more common.

Screening CCOC(=O)C1(Cc2cccc(Cl)c2)CCCN(C(=O)CCNC(C)=O)C1 (centres undefined) returned NR2E3 ag-1 12.2.
For COCCn1c(C)c(C)c2c(NCCc3ccccc3)ncnc21 the results were NR2E3 ag-1 52.1, NR2E3 ag conf 0.7 and VP16 counter -94.0.
For Cc1ccc(C)c(CC(=O)N2CCCCC2c2cc(C(=O)Nc3cccc(C#N)c3)no2)c1 (centres undefined) the results were NR2E3 ag-1 -31.3.
`CCc1c(C)nc2nc(SCc3ccccc3Cl)[nH]n2c1=O` gave NR2E3 ag-1 68.8, NR2E3 ag-2 -3.3, PP1 counter 6.5, PP5 primary 1.0, NR2E3 ag conf 84.2* and VP16 counter 61.0.
For Cn1c(=O)c2c(n(C)c1=O)n(C)c(=O)n2C the results were NR2E3 ag-1 -10.5.
For CCOC(=O)C1=C[C@@H](CC)N(S(=O)(=O)c2ccccc2)[C@H]1c1ccccc1 the results were NR2E3 ag-1 2.4.
CCC(=O)Nc1c(C#N)c2nc3ccccc3nc2n1-c1ccc(C)cc1 was read as NR2E3 ag-1 -24.6.
For CSc1ncnc2c1ncn2CCCNCC(c1ccccc1)c1ccccc1 the results were NR2E3 ag-1 -12.9.
For Cc1ccc(-c2csc(N3CCC(C(N)=O)CC3)n2)cc1 the results were NR2E3 ag-1 -115.2, NR2E3 ag-2 3.3, PP1 counter 0.2 and PP5 primary 1.1.
O=c1c2c([nH]n1-c1ccccc1)C[C@@H](C1CCCCC1)O[C@H]2c1ccc(F)cc1 was read as NR2E3 ag-1 57.0, NR2E3 ag conf 10.0 and VP16 counter -17.5.
`O=C(NN=C1c2ccccc2-c2ccccc21)c1ccccc1` gave NR2E3 ag-1 -8.3, NR2E3 ag-2 -1.4, PP1 counter -0.1 and PP5 primary 0.5.
For Cc1ccc(NC(=O)C2CCN(S(=O)(=O)c3ccc4c(c3)NC(=O)C(C)S4)CC2)cc1Cl (centres undefined) the results were NR2E3 ag-1 105.3*, NR2E3 ag-2 -0.8, PP1 counter 5.2, PP5 primary 5.7, NR2E3 ag conf 98.0* and VP16 counter 84.8*.
`CC(=O)c1cccc(NC(=O)NC(C)c2ccc3c(c2)OCO3)c1` (centres undefined) gave NR2E3 ag-1 -32.7, NR2E3 ag-2 1.6, PP1 counter -2.4 and PP5 primary 3.6.
`COc1ccc(CNC(=O)C(C)Cc2ccccc2)cc1O` (centres undefined) gave NR2E3 ag-1 -5.1, NR2E3 ag-2 2.2, PP1 counter -5.2 and PP5 primary 2.4.
Screening COc1ccc(C(N)c2csc(Nc3ccc(S(C)(=O)=O)cc3)n2)cc1 (centres undefined) returned NR2E3 ag-1 11.5.
Screening Cc1ccc(S(=O)(=O)N2[C@@H](c3ccc(Cl)cc3)C(C(=O)O)=CC[C@H]2c2ccc(C(C)C)cc2)cc1 returned NR2E3 ag-1 70.0, NR2E3 ag-2 0.9, PP1 counter 2.3, PP5 primary -0.6, NR2E3 ag conf 87.3* and VP16 counter 48.1.
Screening CCCn1nc(C(=O)NNC(=O)CCCOc2ccc(OC)cc2)c2ccccc2c1=O returned NR2E3 ag-1 -48.4, NR2E3 ag-2 1.6, PP1 counter -1.3 and PP5 primary -0.2.
Cc1cc(C(=O)COc2ccc(F)cc2Br)c(C)n1C1CC1 was read as NR2E3 ag-1 -48.3.
S=C1NCN(Cc2cccnc2)CN1 was read as NR2E3 ag-1 0.5, NR2E3 ag-2 1.0, PP1 counter 0.4 and PP5 primary 0.8.
`COc1ccccc1/C=N/NC(=Nc1ccc(C)cc1)c1nc2ccccc2s1` gave NR2E3 ag-2 1.3, PP1 counter 1.8 and PP5 primary 2.6.
O=C(CNC(=O)OCc1ccccc1)NCC(=O)Oc1ccc([N+](=O)[O-])cc1 was read as NR2E3 ag-1 -6.4.
Screening O=C(NC(Nc1nc2ccc([N+](=O)[O-])cc2s1)(C(F)(F)F)C(F)(F)F)c1ccccc1Cl returned NR2E3 ag-1 98.0*, NR2E3 ag-2 5.8, PP1 counter 2.0, PP5 primary 5.5, NR2E3 ag conf 97.3* and VP16 counter 90.4*.
O=C(COc1ccc(S(=O)(=O)Nc2ccccc2)cc1)NCc1ccncc1 was read as NR2E3 ag-1 -10.8, NR2E3 ag-2 2.7, PP1 counter 1.5 and PP5 primary 3.5.
For Cc1ccccc1NC1=C/C(=N\S(=O)(=O)c2ccc(C(=O)O)cc2)c2ccccc2C1=O the results were NR2E3 ag-1 24.7, NR2E3 ag-2 19.5, PP1 counter 4.0 and PP5 primary 9.4.
`Cc1nc(SCC(=O)Nc2nc3ccccc3s2)c(C#N)c(C)c1C` gave NR2E3 ag-1 92.8*, NR2E3 ag-2 -0.5, PP1 counter -0.6, PP5 primary 1.4, NR2E3 ag conf 84.5* and VP16 counter 81.1*.
Screening CC(C)[C@H](NS(=O)(=O)c1ccc(Cl)cc1)C(=O)OCC(=O)NCCN1C(=O)CSC1=O returned NR2E3 ag-1 3.1, NR2E3 ag-2 -1.1, PP1 counter -7.3 and PP5 primary -0.8.
Screening Cn1c(NC(=O)c2ccco2)c(-c2ccccc2)c(=O)c2ccccc21 returned NR2E3 ag-1 -11.1, NR2E3 ag-2 -0.8, PP1 counter -0.2 and PP5 primary -0.8.
For CCOC(=O)[C@]12CCCC=C1N(Cc1cccc3ccccc13)C(=O)[C@H](CC(=O)N1CCN(C(=O)c3ccco3)CC1)C2 the results were NR2E3 ag-1 -16.6.
For COc1ccc(C(C)(NC(C)=O)c2nc(-c3cccc(NC(C)=O)c3)cs2)cc1 (centres undefined) the results were NR2E3 ag-1 -15.3.
Screening CC(=O)OC1c2ccccc2C(=O)N1Cc1ccccc1 (centres undefined) returned NR2E3 ag-1 74.8*, NR2E3 ag-2 -2.2, PP1 counter -2.3, PP5 primary 3.7, NR2E3 ag conf -1.3 and VP16 counter 2.7.
`CC(=NNC(=S)N1CCN(c2ccccn2)CC1)c1nccs1` gave NR2E3 ag-1 90.0*, NR2E3 ag conf 41.9 and VP16 counter 46.3.
O=C(c1cc(COc2c(F)cccc2F)on1)N1CCC(c2ccncc2)CC1 was read as NR2E3 ag-1 62.1, NR2E3 ag-2 2.0, PP1 counter -2.4, PP5 primary -2.5, NR2E3 ag conf 83.4* and VP16 counter 72.9*.
